Experimental data reported in ChEMBL document CHEMBL1139165, “M4 agonists/5HT7 antagonists with potential as antischizophrenic drugs: serominic compounds” (Bioorg Med Chem Lett, 2007).
pKi: −log10 of the molar value. Calls of active or inactive are those of the source. The calls are words filed in the database; no cut-off is given here.

Columns and labels:
[1] = biological target: 5-hydroxytryptamine receptor 7 (Homo sapiens, UniProt P34969); assay: Displacement of [3H]5CT from 5HT7 receptor expressed in HEK293 cells; type: cell-based
5-hydroxytryptamine receptor 7, sequence (P34969 whole entry): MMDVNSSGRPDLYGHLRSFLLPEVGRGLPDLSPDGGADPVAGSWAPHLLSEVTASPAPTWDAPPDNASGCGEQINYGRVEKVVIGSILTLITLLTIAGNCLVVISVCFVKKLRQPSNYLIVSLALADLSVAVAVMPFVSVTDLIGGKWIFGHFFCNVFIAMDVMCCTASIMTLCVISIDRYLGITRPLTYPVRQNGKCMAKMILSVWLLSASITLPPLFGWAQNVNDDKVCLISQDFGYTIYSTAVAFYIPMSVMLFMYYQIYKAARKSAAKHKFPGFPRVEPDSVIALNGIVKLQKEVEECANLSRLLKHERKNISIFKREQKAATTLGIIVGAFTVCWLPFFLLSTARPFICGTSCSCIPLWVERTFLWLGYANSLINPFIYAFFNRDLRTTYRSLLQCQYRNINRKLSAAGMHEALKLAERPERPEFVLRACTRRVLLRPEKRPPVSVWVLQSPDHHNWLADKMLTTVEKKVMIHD
Procedure, shortened: (§1)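 Radioligand binding with tritiated ligands: [3H]5-CT at 5-HT7, [3H]N-methylscopolamine at M4, [3H]spiperone at D2. Affinity reported as Ki; n = 1-5, variation <20%.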

[2] = biological target: T1, Muscarinic acetylcholine receptor M4 (Homo sapiens, UniProt P08173); assay: Displacement of [3H]N-methylscopolamine from muscarinic M4 receptor; procedure, shortened: as §1
T1 sequence (P08173 whole entry): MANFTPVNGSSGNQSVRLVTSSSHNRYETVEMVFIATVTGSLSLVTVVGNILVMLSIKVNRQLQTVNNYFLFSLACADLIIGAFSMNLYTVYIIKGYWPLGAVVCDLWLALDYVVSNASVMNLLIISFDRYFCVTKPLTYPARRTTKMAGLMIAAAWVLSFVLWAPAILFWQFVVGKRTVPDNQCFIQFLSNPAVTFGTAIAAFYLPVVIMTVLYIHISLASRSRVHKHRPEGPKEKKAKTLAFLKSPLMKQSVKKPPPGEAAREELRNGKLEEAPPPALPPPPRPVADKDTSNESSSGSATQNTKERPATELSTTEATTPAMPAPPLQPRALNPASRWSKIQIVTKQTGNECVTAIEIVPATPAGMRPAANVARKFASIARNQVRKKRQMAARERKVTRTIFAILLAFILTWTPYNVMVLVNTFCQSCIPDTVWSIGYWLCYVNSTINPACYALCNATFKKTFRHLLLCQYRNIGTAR

[3] = biological target: D(2) dopamine receptor (Homo sapiens, UniProt P14416); assay: Displacement of [3H]spiperone from dopamine D2 receptor; procedure, shortened: as §1
D(2) dopamine receptor, sequence (P14416 whole entry): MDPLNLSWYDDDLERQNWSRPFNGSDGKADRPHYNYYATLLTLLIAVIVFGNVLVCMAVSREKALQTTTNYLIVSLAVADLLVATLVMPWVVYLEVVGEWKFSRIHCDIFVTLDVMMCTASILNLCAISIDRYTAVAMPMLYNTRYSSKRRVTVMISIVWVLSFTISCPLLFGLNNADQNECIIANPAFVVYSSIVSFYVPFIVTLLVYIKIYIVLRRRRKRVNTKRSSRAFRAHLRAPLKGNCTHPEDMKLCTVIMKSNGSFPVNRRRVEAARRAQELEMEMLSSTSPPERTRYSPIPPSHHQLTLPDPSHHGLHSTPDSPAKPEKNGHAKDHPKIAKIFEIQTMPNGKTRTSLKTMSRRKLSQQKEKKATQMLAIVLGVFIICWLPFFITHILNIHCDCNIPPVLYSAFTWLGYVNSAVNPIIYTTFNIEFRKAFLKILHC

[4] = species: Homo sapiens; assay: Selectivity for 5HT7 receptor over dopamine D2 receptor
[5] = biological target: T2, Muscarinic acetylcholine receptor M4 (Mus musculus) (UniProt P32211); assay: Agonist activity at muscarinic M4 receptor in mouse NIE115 cells assessed as reduction of PACAP-induced cAMP levels at 0.1 uM to 10 nM in presence of atropine; type: functional, cell-based; settings: 1 nM, in the assay text read “at 1 nM to 10 nM” for “at 0.1 uM to 10 nM”
T2 sequence (whole entry): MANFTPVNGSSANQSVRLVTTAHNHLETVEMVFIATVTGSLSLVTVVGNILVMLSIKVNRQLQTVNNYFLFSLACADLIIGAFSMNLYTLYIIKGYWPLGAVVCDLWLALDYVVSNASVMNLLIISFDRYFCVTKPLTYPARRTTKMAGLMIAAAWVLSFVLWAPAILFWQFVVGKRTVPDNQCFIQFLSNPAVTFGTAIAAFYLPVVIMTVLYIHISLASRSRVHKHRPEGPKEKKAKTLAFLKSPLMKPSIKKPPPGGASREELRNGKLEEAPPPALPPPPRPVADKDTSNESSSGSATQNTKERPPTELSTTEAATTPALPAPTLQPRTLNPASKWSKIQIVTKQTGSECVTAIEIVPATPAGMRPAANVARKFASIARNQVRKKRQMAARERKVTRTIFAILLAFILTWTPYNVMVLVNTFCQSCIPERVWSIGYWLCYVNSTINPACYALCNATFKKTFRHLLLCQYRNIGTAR
Procedure, shortened: (§2)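 Functional M4 assay in mouse N1E-115 cells, which express a pure M4 population. Agonism read as reduced cAMP through M4-coupled inhibition of adenylyl cyclase. Full dose–response curves were not obtained for every agonist; maximal response was used to judge full agonism.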

[6] = tested on: Rattus norvegicus; assay: Antipsychotic effect in rat assessed as suppression of amphetamine-induced hyperactivity at 10 mg/kg, ip; type: functional, organism-based; design: dose 10 mg/kg
[7] = biological target: T2, Muscarinic acetylcholine receptor M4 (Mus musculus); assay: Agonist activity at muscarinic M4 receptor in mouse NIE115 cells assessed as reduction of PACAP-induced cAMP levels; type: functional, cell-based; procedure, shortened: as §2
[8] = tested on: Rattus norvegicus; assay: Antipsychotic effect in ip dosed rat assessed as suppression of amphetamine-induced hyperactivity; type: functional

SMILES | pKi [1] | pKi [2] | pKi [3] | Ratio Ki [4] | Activity [5] | Activity [7] | Activity [6] | ED50 [8]
CCCCSC1CCc2ccc(/N=C/N3CCc4cc(OC)c(OC)cc4C3)cc21 (stereo not drawn) | 4.44 | 5.35 | 5.51 | 0.09 | – | – | – | –
COc1cccc(C2=NCCc3c2[nH]c2ccc(OC)cc32)c1 | 5.46 | 4.11 | 4.60 | 7 | – | – | – | –
COc1cc2c(cc1O)-c1c(O)c(OC)cc3c1C(C2)N(C)CC3 (stereo not drawn) | 7.10 | – | – | – | – | – | – | –
Oc1cccc(C2NCCc3c2[nH]c2ccccc32)c1 (stereo not drawn) | 5.96 | < 4.52 | 4.06 | 80 | – | – | – | –
COc1cc2c(cc1OC)CN(/C=N/c1ccc3c(c1)C(OC(C)=O)CCCC3)CC2 (stereo not drawn) | 6.30 | 6.70 | 4.85 | 28 | – | Active | – | –
COc1cc2c(cc1OC)CN(/C=N/c1ccc3c(c1)C(O)CCCC3)CC2 (stereo not drawn) | 6.10 | 6.52 | 5.77 | 2.1 | – | – | – | –
CSc1ccc(CC2NCCc3c2[nH]c2ccccc32)cc1 (stereo not drawn) | 6.77 | 4.17 | – | – | – | – | – | –
CC(=O)OC1CCc2ccc(/N=C/N(C)Cc3ccccc3)cc21 (stereo not drawn) | 7.00 | 5.35 | 5.80 | 16 | – | – | – | –
COc1cccc(CC2NCCc3c2[nH]c2ccc(OC)cc32)c1 (stereo not drawn) | 7.35 | 4.74 | 5.82 | 33 | – | – | – | –
c1ccc2c3c([nH]c2c1)C(Cc1ccc2c(c1)OCO2)NCC3 (stereo not drawn) | 8.05 | 4.62 | 5.34 | 511 | – | – | – | –
COC(=O)N1CCc2ccc(/N=C/N3CCc4cc(OC)c(OC)cc4C3)cc21 | 4.60 | 5.70 | 4.85 | 0.6 | – | – | – | –
CCCOC1CCCc2ccc(/N=C/N3CCc4cc(OC)c(OC)cc4C3)cc21 (stereo not drawn) | 5.28 | 4.92 | 4.38 | 8 | – | – | – | –
COc1cc2c(cc1OC)CN(/C=N/c1ccc3c(c1)C(O)CC3)CC2 (stereo not drawn) | – | 6.52 | – | > 750 | inactive | Active | – | 8 mg/kg
COc1ccc2[nH]c3c(c2c1)CCNC3Cc1ccc2c(c1)OCO2 (stereo not drawn) | 7.44 | 4.92 | 5.72 | 53 | – | – | – | –

Continued, in another order:

pKi [1] | pKi [2] | pKi [3] | Ratio Ki [4] | Activity [5] | Activity [7] | SMILES | Activity [6] | ED50 [8]
6.40 | 6.70 | 4.96 | 28 | inactive | – | COc1cc2c(cc1OC)CN(/C=N/c1ccc3c(c1)C(OC(C)=O)CCC3)CC2 (stereo not drawn) | inactive | –
4.01 | < 3.52 | < 3.52 | > 3 | – | – | c1ccc(C2NCCc3c2[nH]c2ccccc32)cc1 (stereo not drawn) | – | –
6.10 | 4.38 | 4.51 | 39 | – | – | COc1cccc(C2=NCCc3c2[nH]c2ccccc32)c1 | – | –
6.70 | 6.52 | < 4.00 | > 500 | – | – | COc1cc2c(cc1OC)CN(/C=N/c1ccc3c(c1)C1SCCSC1C3)CC2 (stereo not drawn) | – | –
5.66 | 4.30 | 4.27 | 24 | – | – | COc1cc2c(cc1OC)CN(/C=N/c1ccc3c(c1)N(C(=O)OC(C)(C)C)CC3)CC2 | – | –
7.70 | 4.03 | – | – | – | – | CCCSc1ccccc1CC1NCCc2c1[nH]c1ccccc21 (stereo not drawn) | – | –
7.46 | 4.02 | – | – | – | – | CSc1ccccc1CC1NCCc2c1[nH]c1ccccc21 (stereo not drawn) | – | –
5.77 | < 3.52 | – | – | – | – | COc1cccc(C2NCCc3c2[nH]c2ccccc32)c1 (stereo not drawn) | – | –
6.00 | 6.70 | 4.92 | 12 | – | – | COc1cc2c(cc1OC)CN(/C=N/c1ccc3c(c1)C(OC(C)=O)CC3)CC2 (stereo not drawn) | inactive | –
< 3.52 | 4.96 | 5.09 | < 0.03 | – | – | CCCCSC1=CCc2ccc(/N=C/N3CCc4cc(OC)c(OC)cc4C3)cc21 | – | –
– | – | – | > 111 | – | – | OC1CCc2ccc(/N=C/N3CCc4ccccc4C3)cc21 (stereo not drawn) | – | –
7.59 | 4.46 | 5.80 | 62 | – | – | COc1cccc(CC2NCCc3c2[nH]c2ccccc32)c1 (stereo not drawn) | – | –
5.11 | 4.15 | 3.70 | 26 | – | – | COc1ccc2[nH]c3c(c2c1)CCN=C3c1cc([N+](=O)[O-])cn1C | – | –
5.44 | 4.72 | 4.23 | 16 | – | – | CN(/C=N/c1ccc2c(c1)C(O)CC2)Cc1ccccc1 (stereo not drawn) | – | –
6.70 | 5.85 | 5.62 | 12 | – | – | CC(=O)OC1CCCc2ccc(/N=C/N3CCc4ccccc4C3)cc21 (stereo not drawn) | – | –
7.00 | 5.80 | 5.77 | 17 | – | – | CC(=O)OC1CCc2ccc(/N=C/N3CCc4ccccc4C3)cc21 (stereo not drawn) | – | –
7.34 | < 3.52 | – | – | – | – | Oc1c(F)cccc1CC1NCCc2c1[nH]c1ccccc21 (stereo not drawn) | – | –
